Results as given in paper PMC3082041 (Cancer Chemotherapy and Pharmacology, 2010).
Read-outs that look alike come from different tables or passages of the source.

Experiments:
[1] = Plasma pharmacokinetics of TSU-68; format: in vivo, human (Japanese patients); details: for AUC(0-t) / Cmax / half-life / Tmax: human, oral
Caucasian patients = details: cited from earlier work
[2] = published clinical result; cited from earlier work
[3] = Urinary excretion of TSU-68; format: in vivo, human (Japanese patients); details: any dose level
Method in brief: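 Dosing was once daily on days 1 and 29 and bid on days 2–28. Drug measured by validated HPLC-UV (LLOQ 0.1 μg/mL). Excretion expressed as percentage of dose.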

[4] = system: liver cytochrome P450, CYP1A1/2; details: non-clinical studies; cited from earlier work

Cc1[nH]c(/C=C2\C(=O)Nc3ccccc32)c(C)c1CCC(=O)O [TSU-68, (Z)-3-[2,4-dimethyl-5-(2-oxo-1,2-dihydro-indol-3-ylidenemethyl)-1H-pyrrol-3-yl]-propionic acid]
time to reach Cmax ([1]; after the first dose, plasma): ~ 2.5 h
AUC(0-t) ([1]; plasma, 200 mg/m2, AUC0–t, 200 mg/m^2, Day 1, 3 patients, plasma): 45600 ± 21000 ng·h/mL
AUC(0-t) ([1]; plasma, 200 mg/m2, AUC0–t, 200 mg/m^2, Day 8, 3 patients, plasma): 20600 ± 6200 ng·h/mL
AUC(0-t) ([1]; plasma, 200 mg/m2, AUC0–t, 200 mg/m^2, Day 29, 3 patients, plasma): 21200 ± 9500 ng·h/mL
Cmax ([1]; plasma, 200 mg/m2, Cmax, 200 mg/m^2, Day 1, 3 patients, plasma): 10600 ± 6040 ng/mL
Cmax ([1]; plasma, 200 mg/m2, Cmax, 200 mg/m^2, Day 8, 3 patients, plasma): 6670 ± 3700 ng/mL
Cmax ([1]; plasma, 200 mg/m2, Cmax, 200 mg/m^2, Day 29, 3 patients, plasma): 6350 ± 3780 ng/mL
half-life ([1]; plasma, 200 mg/m2, T1/2, 200 mg/m^2, Day 1, 3 patients, plasma): 8.03 ± 3.82 h
half-life ([1]; plasma, 200 mg/m2, T1/2, 200 mg/m^2, Day 8, 3 patients, plasma): 4.8 ± 2.14 h
half-life ([1]; plasma, 200 mg/m2, T1/2, 200 mg/m^2, Day 29, 3 patients, plasma): 3.59 ± 1.71 h
Tmax ([1]; plasma, 200 mg/m2, Tmax, 200 mg/m^2, Day 1, 3 patients, plasma): 2.3 ± 1.5 h
Tmax ([1]; plasma, 200 mg/m2, Tmax, 200 mg/m^2, Day 8, 3 patients, plasma): 1.7 ± 0.3 h
Tmax ([1]; plasma, 200 mg/m2, Tmax, 200 mg/m^2, Day 29, 3 patients, plasma): 1.7 ± 0.8 h
AUC(0-t) ([1]; plasma, 400 mg/m2, AUC0–t, 400 mg/m^2, Day 1, 3 patients, plasma): 58200 ± 16800 ng·h/mL
AUC(0-t) ([1]; plasma, 400 mg/m2, AUC0–t, 400 mg/m^2, Day 8, 3 patients, plasma): 25000 ± 9400 ng·h/mL
AUC(0-t) ([1]; plasma, 400 mg/m2, AUC0–t, 400 mg/m^2, Day 29, 2 patients, plasma): 22900 ng·h/mL
Cmax ([1]; plasma, 400 mg/m2, Cmax, 400 mg/m^2, Day 1, 3 patients, plasma): 11700 ± 3810 ng/mL
Cmax ([1]; plasma, 400 mg/m2, Cmax, 400 mg/m^2, Day 8, 3 patients, plasma): 7210 ± 1060 ng/mL
Cmax ([1]; plasma, 400 mg/m2, Cmax, 400 mg/m^2, Day 29, 2 patients, plasma): 6350 ng/mL
half-life ([1]; plasma, 400 mg/m2, T1/2, 400 mg/m^2, Day 1, 3 patients, plasma): 7.89 ± 4.04 h
half-life ([1]; plasma, 400 mg/m2, T1/2, 400 mg/m^2, Day 8, 3 patients, plasma): 3.53 ± 0.43 h
half-life ([1]; plasma, 400 mg/m2, T1/2, 400 mg/m^2, Day 29, 2 patients, plasma): 5.36 h
Tmax ([1]; plasma, 400 mg/m2, Tmax, 400 mg/m^2, Day 1, 3 patients, plasma): 2.5 ± 1.3 h
Tmax ([1]; plasma, 400 mg/m2, Tmax, 400 mg/m^2, Day 8, 3 patients, plasma): 1.8 ± 0.3 h
Tmax ([1]; plasma, 400 mg/m2, Tmax, 400 mg/m^2, Day 29, 2 patients, plasma): 1 h
AUC(0-t) ([1]; plasma, 800 mg/m2, AUC0–t, 800 mg/m^2, Day 1, 6 patients, plasma): 83300 ± 32700 ng·h/mL
AUC(0-t) ([1]; plasma, 800 mg/m2, AUC0–t, 800 mg/m^2, Day 8, 5 patients, plasma): 44600 ± 17300 ng·h/mL
AUC(0-t) ([1]; plasma, 800 mg/m2, AUC0–t, 800 mg/m^2, Day 29, 4 patients, plasma): 30000 ± 16700 ng·h/mL
Cmax ([1]; plasma, 800 mg/m2, Cmax, 800 mg/m^2, Day 1, 6 patients, plasma): 14600 ± 5650 ng/mL
Cmax ([1]; plasma, 800 mg/m2, Cmax, 800 mg/m^2, Day 8, 5 patients, plasma): 10600 ± 1830 ng/mL
Cmax ([1]; plasma, 800 mg/m2, Cmax, 800 mg/m^2, Day 29, 4 patients, plasma): 10700 ± 4690 ng/mL
half-life ([1]; plasma, 800 mg/m2, T1/2, 800 mg/m^2, Day 1, 6 patients, plasma): 9.93 ± 6.01 h
half-life ([1]; plasma, 800 mg/m2, T1/2, 800 mg/m^2, Day 8, 5 patients, plasma): 4.31 ± 2.72 h
half-life ([1]; plasma, 800 mg/m2, T1/2, 800 mg/m^2, Day 29, 4 patients, plasma): 4.37 ± 4.05 h
Tmax ([1]; plasma, 800 mg/m2, Tmax, 800 mg/m^2, Day 1, 6 patients, plasma): 2.8 ± 1.1 h
Tmax ([1]; plasma, 800 mg/m2, Tmax, 800 mg/m^2, Day 8, 5 patients, plasma): 1.5 ± 0.4 h
Tmax ([1]; plasma, 800 mg/m2, Tmax, 800 mg/m^2, Day 29, 4 patients, plasma): 2.1 ± 0.3 h
Cmax ([1]; plasma, 1200 mg/m^2, Cmax, 1,200 mg/m^2, Day 1, 3 patients, plasma): 16000 ± 1910 ng/mL
Cmax ([1]; plasma, 1200 mg/m^2, Cmax, 1,200 mg/m^2, Day 8, 3 patients, plasma): 8150 ± 4220 ng/mL
Cmax ([1]; plasma, 1200 mg/m^2, Cmax, 1,200 mg/m^2, Day 29, 3 patients, plasma): 6710 ± 884 ng/mL
half-life ([1]; plasma, 1200 mg/m^2, T1/2, 1,200 mg/m^2, Day 1, 3 patients, plasma): 8.33 ± 4.65 h
half-life ([1]; plasma, 1200 mg/m^2, T1/2, 1,200 mg/m^2, Day 8, 3 patients, plasma): 2.78 ± 0.9 h
half-life ([1]; plasma, 1200 mg/m^2, T1/2, 1,200 mg/m^2, Day 29, 3 patients, plasma): 4.84 ± 3.29 h
Tmax ([1]; plasma, 1200 mg/m^2, Tmax, 1,200 mg/m^2, Day 1, 3 patients, plasma): 2.2 ± 0.8 h
Tmax ([1]; plasma, 1200 mg/m^2, Tmax, 1,200 mg/m^2, Day 8, 3 patients, plasma): 1.8 ± 0.3 h
Tmax ([1]; plasma, 1200 mg/m^2, Tmax, 1,200 mg/m^2, Day 29, 3 patients, plasma): 1.7 ± 0.3 h
trough plasma level versus IC50 for VEGF and PDGF receptors cellular assay ([1]; steady-state exposure, 200 mg/m^2, IC50 from ref 16): above the IC50
AUC (Caucasian patients; day 1, Caucasian patients): 70000 ng·h/mL
AUC (Caucasian patients; day 28, Caucasian patients): 32000 ng·h/mL
AUC on day 56 compared with day 28 [2]: similar
Urinary excretion of TSU-68 [3]: below 1 % of dose
induction of liver cytochrome P450, CYP1A1/2 [4]: causes induction of liver cytochrome P450, CYP1A1/2
